Bioassay records (PubChem BioAssay)
KCNQ1 inh: inhibitors of human KCNQ1 potassium channel. 310,000 compounds, 1.3% hits. AID 2642. B-score at 10 µM. CHO-K1 KCNQ1, FluxOR thallium flux fluorescence; stronger effect = higher value;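 active means compounds whose thallium flux B-score, printed positive for inhibition, exceeds three library SD while starting fluorescence stays within three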;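 further: channel opened by potassium depolarization with thallium stimulus after 20 min compound exposure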
Target sequence (P51787 whole entry, looked up): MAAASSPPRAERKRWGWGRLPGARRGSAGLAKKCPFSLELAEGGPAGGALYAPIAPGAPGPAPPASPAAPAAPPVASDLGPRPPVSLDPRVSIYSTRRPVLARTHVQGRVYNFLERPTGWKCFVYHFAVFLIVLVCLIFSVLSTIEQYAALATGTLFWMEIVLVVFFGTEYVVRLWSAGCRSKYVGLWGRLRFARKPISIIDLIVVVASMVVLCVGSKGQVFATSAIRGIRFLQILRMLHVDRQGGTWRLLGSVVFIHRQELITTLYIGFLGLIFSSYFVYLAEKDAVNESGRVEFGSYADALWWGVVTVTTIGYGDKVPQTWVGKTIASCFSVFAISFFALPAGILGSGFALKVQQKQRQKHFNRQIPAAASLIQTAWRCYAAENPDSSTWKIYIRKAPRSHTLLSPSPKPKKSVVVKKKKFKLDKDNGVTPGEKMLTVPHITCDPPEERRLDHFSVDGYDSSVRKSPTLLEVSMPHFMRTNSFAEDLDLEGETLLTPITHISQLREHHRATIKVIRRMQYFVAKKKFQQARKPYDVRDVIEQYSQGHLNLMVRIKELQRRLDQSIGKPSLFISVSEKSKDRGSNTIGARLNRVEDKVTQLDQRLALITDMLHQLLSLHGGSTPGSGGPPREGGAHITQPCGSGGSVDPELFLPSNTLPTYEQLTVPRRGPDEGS
KCNK3 block: human KCNK3 channel inhibition, primary screen | O14649 | CHO-KCNK3 thallium flux, FluxOR fluorescence; stronger effect = lower value | B-score at 10 µM | 340,000 compounds, 0.84% hits;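 active means B-score under library mean minus 4 SD, starting fluorescence ratio at most library mean plus 5 SD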;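 further: more negative B-score means stronger inhibition of thallium flux through KCNK3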
KCNK9 block: human KCNK9 channel inhibition; HEK293 KCNK9, FluxOR thallium flux fluorescence; stronger effect = lower value; AID 488922; B-score at 10 µM; 310,000 compounds, 1.2% hits;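 active means ratio B-score over 3 SD below the library mean, with starting fluorescence within 5 SD of its mean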;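 further: negative B-score means less thallium flux so channel inhibition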
Kir21 block: inhibitors of mouse Kir2.1 inward-rectifier potassium channel; P35561; HEK293-Kir2.1, FluxOR thallium flux fluorescence; stronger effect = lower value; B-score at 10 µM; 310,000 compounds, 0.85% hits; AID 1672;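 active means fluorescence ratio B-score at or below minus 3 SD of library scores, with starting-brightness B-score within 2 SD, cut at about -4.2 in these data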;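 further: channel flux triggered by added potassium and thallium sulfate stimulus; B-score of peak minus minimum fluorescence over baseline after thallium stimulus; more negative B-score means stronger Kir2.1 block with less thallium influx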
KCNQ1 act: potentiates or activates the human KCNQ1 potassium channel. P51787. CHO-K1 KCNQ1, thallium flux FluxOR fluorescence; stronger effect = higher value. B-score at 10 µM. 310,000 compounds, 0.35% hits;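 active means fluorescence ratio B-score, a plate-corrected score, at least three library SD, with initial intensity B-score within 5 SD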
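Test system: CHO-K1 cells stably expressing KCNQ1 / Medium: assay buffer / Also added: depolarizing K+/Tl+ stimulus, K2SO4 and Tl2SO4 each 12.5 mM in 5x stock / Incubation: 90 min dye loading and 20 min compound exposure, both at room temperature / Signal: thallium influx via FluxOR fluorescence, kinetic imaging / Evaluation: B score of baseline-normalized fluorescence ratio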
hERG protect: shields human hERG channel from block by proarrhythmic agents. Q12809. CHO-hERG, FluxOR thallium flux, dofetilide IC70 present. activation (rescue from dofetilide block), less the hit threshold, % at 10 µM. 310,000 compounds, 0.51% hits. AID 1511;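 active means activation above the mean of controls blocked by dofetilide plus 5 SD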;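 further: thallium influx through hERG after potassium depolarization seen as dye fluorescence rise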
Active calls of the source: *; i = inactive; x = not tested or not shown. An excerpt weighted towards active compounds, which were near 3.8% of everything screened.

SMILES	KCNQ1 inh	KCNK3 block	KCNK9 block	Kir21 block	KCNQ1 act	hERG protect
O=C1ON=C(c2cccc([N+](=O)[O-])c2)/C1=C/c1ccc(O)cc1	7*	i	i	-6.8*	i	-25
CCOC(=O)C1(CCCc2ccccc2)CCN(C(=O)[C@@H]2C[C@@H](C)NC(=S)N2)CC1	i	i	i	0.92	i	-16
O=C(COc1ccc(S(=O)(=O)NC2CCCCC2)cc1)NC1CC1	i	i	i	-0.98	i	-4
c1ccc2oc(-c3ccn[nH]3)cc2c1	i	i	i	-1.3	i	6.9*
COc1cc(NC(=O)c2c(F)cccc2F)c(Cl)cc1Cl	i	i	i	0	i	-9
N#C/C(=C\c1ccccc1[N+](=O)[O-])C(=O)NCc1ccccc1	6*	i	i	-1.1	i	-15
COc1ccc(CCN=C(NS(=O)(=O)c2ccccc2)c2ccccc2)cc1OC	i	i	i	0.59	i	12*
C#CCn1cc(/C=N/Nc2nc3ccccc3[nH]2)c2ccccc21	i	i	i	-6.4*	i	-17
O=C(CN(C(=O)c1ccccc1)N1C(=O)CCC1=O)c1cccs1	i	i	i	0.82	i	-4
CCOc1ccc(-n2ccnc2SCC(=O)N2CCCc3ccccc32)cc1	i	i	i	-6.7*	i	-5
CCCN(Cc1ccccc1)C(=S)Nc1ccc(F)cc1	i	i	i	-0.02	i	-14
COc1cc(/C=C2\C(=N)N3N=C(S(=O)(=O)CC(C)C)SC3=NC2=O)ccc1OC(=O)c1ccco1	i	x	i	-6*	i	-15
N#CC1=C(N)NC(SCc2ccccc2)=C(C#N)C12CCCCC2	i	i	i	-1.3	i	-37
CSc1ccccc1NC(=S)N/N=C/c1cccn1Cc1ccc(F)cc1	i	i	-7.9*	-2.7	i	-1
Cn1cccc1C(NC(=O)c1ccccc1)C(Cl)(Cl)Cl (configuration not stated)	i	i	i	1.2	i	-3
Cc1nn(C2CCS(=O)(=O)C2)c(C)c1CN(C)C(=O)c1ccc(S(=O)(=O)N(C)C)cc1 (configuration not stated)	x	i	x	x	x	x
O=C(O/N=C1\CCCCC1c1ccc([N+](=O)[O-])cc1[N+](=O)[O-])c1c(F)cccc1F (configuration not stated)	i	i	i	0.99	i	-10
O=C(Cc1ccccc1F)Nc1ccc(S(=O)(=O)N2CCCC2)cc1	x	i	x	x	x	x
CC(NC(=O)COC(=O)C1CC2CCCC(C1)C2=O)c1ccccc1 (configuration not stated)	x	i	x	x	x	x
COC(=O)c1cc(-c2cccc(OC)c2)on1	i	i	i	0.02	i	7.2*
CC1(c2ccccc2)CC(C)(C)N2C(=O)/C(=C3\SC(=S)NC3=O)c3cccc1c32 (configuration not stated)	i	i	i	-1.5	81*	-6
CCN(CC)CCn1c2c(c(SCC(=O)Nc3ccccc3Cl)nc1=O)CCCC2	i	i	i	-1.9	i	-18
CC(C)(C)c1ccc(CN(Cc2ccccc2)C(c2ccccn2)c2nnnn2C(C)(C)C)cc1 (configuration not stated)	i	i	-7.4*	-0.78	i	-8
Cc1cc(C)n(-c2nnc(C)n2/N=C/c2ccccc2OCc2ccccc2Cl)n1	i	i	-7.1*	-0.59	i	-20
COC(=O)c1c(NC(=O)CCNCc2ccco2)sc2c1CCC2	i	i	i	-8.1*	i	-10
SMILES	KCNQ1 inh	KCNK3 block	KCNK9 block	Kir21 block	KCNQ1 act	hERG protect
CCCCn1c(SCC(=O)N(CC)C2CCS(=O)(=O)C2)nc2cc(S(N)(=O)=O)ccc21 (configuration not stated)	i	i	i	0.18	i	-13
CCN(CC)C(=O)CC(c1cc(OC)c(OC)c(OC)c1)c1c(OC)cc(OC)c2c(-c3ccccc3)cc(=O)oc12 (configuration not stated)	i	i	i	-1.2	i	-9
Cc1ccc2nc(N/C(N)=N/S(=O)(=O)c3ccc([N+](=O)[O-])cc3)nc(C)c2c1	i	i	i	3.5	i	-8
COc1cccc(N(CC(=O)NC2CCCCC2)C(=O)Cn2nnc(-c3ccc(C)o3)n2)c1	i	i	i	-1.4	i	-8
CCCN(CCC)C(=O)COc1cc(=O)n(CC)c2ccccc12	i	i	i	0.03	i	-5
C/C(=N\Nc1ncnc2sc(C)c(C)c12)c1ccccn1	11*	i	i	-2	i	-44
C/C(=N/Nc1nc(-c2ccccc2F)nc2ccccc12)c1ccccc1O	7*	i	-7.3*	-0.61	i	-9
COc1cccc2sc(Nc3nnc(-c4cccs4)o3)nc12	i	i	i	1.9	19*	34*
CCN1CC=C2C(C#N)=C(N)C(C#N)(C#N)C(c3cc(Cl)ccc3Cl)C2C1 (configuration not stated)	12*	-10*	i	-3.6	i	-12
COc1ccc(CCNCC2C(Oc3ccc(Cl)cc3)C(=O)N2c2ccccc2C)cc1OC (configuration not stated)	i	i	-6.8*	0.44	i	-13
O=[N+]([O-])c1ccc(O)c(Nc2ncnc3ccc(Br)cc23)c1	7*	i	i	-0.06	i	-6
O=C(NC(=S)Nc1nc(-c2ccc(Br)cc2)cs1)c1cccnc1	i	i	i	0.05	i	-9
COc1ccc2nc(Nc3nc(CSc4nnnn4-c4ccccc4)cc(=O)[nH]3)nc(C)c2c1	i	i	i	-0.23	i	-17
CC(C)(C)OC(=O)N1CCC[C@H]1c1nnc(SCc2ccccc2Cl)o1	i	i	i	-8*	i	-10
CC1(C)Cc2cccc(OCC(=O)OCC(=O)c3ccccc3)c2O1	x	i	x	x	x	x
COc1ccc(C(C[N+](=O)[O-])c2c(C)[nH]n(-c3ccccc3)c2=O)cc1 (configuration not stated)	7*	i	i	-8.7*	i	-17
CC1CCN(CCCOc2ccc(OCc3ccccc3)cc2)CC1	i	i	i	-7.2*	i	-14
C/C(=N\NC(=O)Cc1csc(N2CCOCC2)n1)c1ccc(Cl)c(Cl)c1	i	i	i	0.16	i	0
CCc1cc(C(=O)N/N=C/c2c(C)[nH]c3ccccc23)cs1	i	i	i	0.3	i	-8
CCOC(=O)N1CCN(C(=O)CNC(=O)c2ccc(Br)cc2)CC1	i	i	i	0.2	i	-7
